ChEMBL document CHEMBL1126171, “Synthesis of 2-(p-chlorobenzyl)-3-aryl-6-methoxybenzofurans as selective ligands for antiestrogen-binding sites. Effects on cell proliferation and cholesterol synthesis” (J Med Chem, 1992)
pIC50: −log10 of the molar value. Blank lines part the entries; values can stand above or below the compound they belong to.

Legend:
[1] = biological target: T1, Anti-estrogen binding site (AEBS) (Homo sapiens) (UniProt Q15125+Q9UBM7); assay: Relative binding affinity (RBA) against AEBS (Antiestrogen binding site) in rat liver; assay type: functional, tissue-based; conditions: target entry is the homologue from another species
[2] = biological target: T1, Anti-estrogen binding site (AEBS) (Homo sapiens); assay: Relative binding affinity(RBA) against AEBS (Antiestrogen binding site) in rat liver; assay type: functional, tissue-based; conditions: target entry is the homologue from another species
[3] = biological target: T1, Anti-estrogen binding site (AEBS) (Homo sapiens); assay: Relative binding affinity(RBA) against AEBS (Antiestrogen binding site) using N1-S1 cells; assay type: functional, cell-based; conditions: Rattus norvegicus
[4] = biological target: Estrogen receptor (Homo sapiens) (UniProt Q92731+P03372); assay: Relative binding affinity(RBA) against Estrogen receptor using MCF-7 cells; assay type: cell-based; conditions: MCF7
In short: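 Competition for ER in MCF7 whole cells suspended in phosphate-buffered saline, 3 × 10^7 cells per duplicate aliquot. Incubated with 5 nM [3H]estradiol with or without 100-fold molar excess of competitor or diethylstilbestrol, then washed and counted as for the AEBS assay. Bound label reported as % of no-competitor control. Mean ± SEM of two experiments.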

[5] = biological target: T1, Anti-estrogen binding site (AEBS) (Homo sapiens); assay: Relative binding affinity (RBA) against AEBS (Antiestrogen binding site) using N1-S1 cells; assay type: functional, cell-based; conditions: Rattus norvegicus
[6] = biological target: T1, Anti-estrogen binding site (AEBS) (Homo sapiens); assay: Relative binding affinity(RBA) against AEBS (Antiestrogen binding site) in MCF-7 cells; conditions: target entry is the homologue from another species
[7] = biological target: T1, Anti-estrogen binding site (AEBS) (Homo sapiens); assay: Relative binding affinity(RBA) against AEBS (Antiestrogen binding site) in N1-S1 cells
[8] = biological target: T1, Anti-estrogen binding site (AEBS) (Homo sapiens); assay: Displacement of [3H]tamoxifen from AEBS of EL4 cells; assay type: functional, cell-based; conditions: Mus musculus
[9] = system: EL4; assay: Inhibition of [3H]thymidine incorporation into EL4 cell proliferation; assay type: functional, cell-based; conditions: Mus musculus, EL4, 48 h
In short: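 Treated 48 h with compound; DNA synthesis measured by [3H]thymidine incorporation, cells harvested onto filters and counted. Mean ± SEM of two experiments.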

[10] = system: MCF7S; assay: (§1) Inhibition of [3H]thymidine incorporation into MCF-7 cells; assay type: functional, cell-based; conditions: Homo sapiens
In short: (§2)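 After 24 h, compound (final […], diluted from 1 mM ethanolic stock; solvent controls) and [3H]thymidine (37 kBq/well) added. Incubated 48 h, then trypsinized, harvested and counted. Mean ± SEM of two experiments.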

[11] = biological target: T1, Anti-estrogen binding site (AEBS) (Homo sapiens); assay: Relative binding affinity(RBA) against AEBS (Antiestrogen binding site) using EL-4 cells; assay type: functional, cell-based; conditions: Mus musculus
[12] = system: MCF7S; assay: as §1; assay type: functional, cell-based; conditions: Homo sapiens; remark: listed apart in the source
In short: as §2, with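 “MCF7 cells in Hepes-buffered RPMI 1640 with 5% newborn calf serum, seeded 4500 per well. After” for “After”, “counted. […]” for “counted.”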

[13] = biological target: T1, Anti-estrogen binding site (AEBS) (Homo sapiens); assay: Effect on cholesterol biosynthesis in EL4 cells, 48 hr incubation with 0.25 mM [3H]acetate; assay type: functional, cell-based; conditions: Mus musculus
In short: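 EL4 cells at 20 × 10^6 cells/mL in lipoprotein-poor RPMI, incubated 48 h with 0.25 mM [3H]acetate ± 10^-7 M compound, in triplicate, two experiments. Stopped with KOH/ethanol, [14C]cholesterol added for recovery, saponified 95 °C 90 min. Nonsaponifiable lipids extracted in petroleum ether. Result as % of total incorporated label found in cholesterol; inhibition versus control; Student's t test.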

[14] = biological target: T1, Anti-estrogen binding site (AEBS) (Homo sapiens); assay: Effect on cholesterol biosynthesis in EL4 cells, 5 hr incubation with 0.25 mM [3H]acetate; assay type: functional, cell-based; conditions: Mus musculus
In short: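 EL4 cells at 20 × 10^6 cells/mL in lipoprotein-poor RPMI given 0.25 mM [3H]acetate for 5 h, without or with compound (10^-6 M or 10^-4 M depending on compound); triplicates in two experiments. KOH/ethanol saponification at 95 °C with [14C]cholesterol recovery standard; petroleum ether extraction. Label in cholesterol as % of total cellular incorporation; % inhibition versus control; Student's t test.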

[15] = Percent of cell viability by trypan blue exclusion; assay type: functional
In short: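 Viability of EL4 cells in the [3H]acetate cholesterol-synthesis incubations (20 × 10^6 cells/mL; 5 h or 48 h with compound at 10^-7 to 10^-4 M), estimated by trypan blue exclusion.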

[16] = biological target: T1, Anti-estrogen binding site (AEBS) (Homo sapiens); assay: Relative binding affinity(RBA) against AEBS (Antiestrogen binding site) in chicken liver; conditions: Gallus gallus; target entry is the homologue from another species
[17] = biological target: T1, Anti-estrogen binding site (AEBS) (Homo sapiens); assay: Relative binding affinity(RBA) against AEBS (Antiestrogen binding site) in guinea pig uterus; assay type: functional, tissue-based; conditions: Cavia porcellus, target entry is the homologue from another species
[18] = biological target: T1, Anti-estrogen binding site (AEBS) (Homo sapiens); assay: Relative binding affinity(RBA) against AEBS (Antiestrogen binding site) in N1-S1 cells; assay type: functional, cell-based; conditions: Rattus norvegicus

relative binding affinity (RBA) [3]: 68
relative binding affinity (RBA) [4]: < 1
SMILES: COc1ccc2c(c1)OCC(c1ccc(F)cc1)=C2c1ccc(OCCN2CCOCC2)cc1

relative binding affinity (RBA) [2]: 19
SMILES: COc1ccc2c(c1)OC(C)(C)[C@H](c1ccccc1)[C@H]2c1ccc(OCCN2CCCC2)cc1

relative binding affinity (RBA) [5]: 176
relative binding affinity (RBA) [4]: < 1
SMILES: COc1ccc2c(c1)OCC(c1ccc(F)cc1)=C2c1ccc(OCCN2CCCC2)cc1

relative binding affinity (RBA) [2]: 46
SMILES: COc1ccc2c(c1)OC(C)(C)[C@@H](c1ccccc1)[C@H]2c1ccc(OCCN2CCCC2)cc1

relative binding affinity (RBA) [5]: 161
relative binding affinity (RBA) [4]: < 1
SMILES: COc1ccc2c(c1)OCC(c1ccc(F)cc1)=C2c1ccc(OCCN2CCCCC2)cc1

relative binding affinity (RBA) [11]: 257
relative binding affinity (RBA) [4]: < 1
SMILES: COc1ccc2c(c1)OCC(c1ccc(Cl)cc1)=C2c1ccc(OCCN2CCCC2)cc1

relative binding affinity (RBA) [8]: 268
pIC50 [12]: 5.64
Activity [13]: 0.32% [middle of 5 runs]
Activity [14]: 0.12% [middle of 6 runs]
SMILES: COc1ccc2c(-c3ccc(OCCN4CCCC4)cc3)c(Cc3ccc(Cl)cc3)oc2c1.Cl
pIC50 [9]: 6.32
Cell viability [15]: 91%

relative binding affinity (RBA) [11]: 169
relative binding affinity (RBA) [4]: < 1
SMILES: COc1ccc2c(c1)OCC(c1ccc(Br)cc1)=C2c1ccc(OCCN2CCCC2)cc1

relative binding affinity (RBA) [2]: 23
SMILES: COc1ccc2c(-c3ccc(OCCN4CCCC4)cc3)c(-c3ccccc3)oc2c1

relative binding affinity (RBA) [2]: 90
relative binding affinity (RBA) [16]: 183
relative binding affinity (RBA) [17]: 124
SMILES: COc1ccc2c(c1)CCC(c1ccccc1)=C2c1ccc(OCCN2CCCC2)cc1

relative binding affinity (RBA) [18]: 106
relative binding affinity (RBA) [4]: < 1
SMILES: CCN(CC)CCOc1ccc(C2=C(c3ccc(F)cc3)COc3cc(OC)ccc32)cc1

relative binding affinity (RBA) [11]: 557
relative binding affinity (RBA) [4]: < 1
SMILES: COc1ccc2c(c1)OCC(c1ccccc1)=C2c1ccc(OCCN2CCCC2)cc1

The next lines start with the compound.

SMILES: CCN(CC)CCOc1ccc(Cc2ccccc2)cc1
relative binding affinity (RBA) [1]: 0.06

SMILES: CCN(CC)CCOc1cccc(C(=C2CCCCC2)c2cccc(O)c2)c1
relative binding affinity (RBA) [2]: 6

SMILES: C1=C(c2ccccc2)C(c2ccc(OCCN3CCCC3)cc2)Oc2ccccc21 (stereo not drawn)
relative binding affinity (RBA) [2]: 134

SMILES: CC/C(=C(\c1ccccc1)c1ccc(OCCN2CCOCC2)cc1)c1ccccc1
relative binding affinity (RBA) [2]: 1170

SMILES: CC/C(=C(\c1ccccc1)c1ccc(OCCN2CCCC2)cc1)c1ccccc1
relative binding affinity (RBA) [2]: 434

SMILES: C=CC(C(=O)OCCN(CC)CC)(c1ccccc1)c1ccccc1
relative binding affinity (RBA) [1]: 10

SMILES: O=C(c1ccc(OCCN2CCCC2)cc1)c1c(-c2ccc(O)cc2)sc2cc(O)ccc12
relative binding affinity (RBA) [6]: 19
relative binding affinity (RBA) [4]: 115

SMILES: CC/C(=C(\c1ccccc1)c1ccc(OCCN(CC)CC)cc1)c1ccccc1
relative binding affinity (RBA) [1]: 21
relative binding affinity (RBA) [7]: 46

SMILES: CN(C)CCOc1ccc(C2Oc3ccccc3C=C2c2ccccc2)cc1 (stereo not drawn)
relative binding affinity (RBA) [2]: 98

SMILES: COc1ccc2c(-c3ccc(OCCN(C)C)cc3)c(Cc3ccc(Cl)cc3)oc2c1
relative binding affinity (RBA) [8]: 391
pIC50 [9]: 6.02
pIC50 [10]: 5.30

SMILES: CCCC(C(=O)OCCN(CC)CC)(c1ccccc1)c1ccccc1
relative binding affinity (RBA) [1]: 12

SMILES: CCN(CC)CCOc1ccc(C(C)(C)C)cc1
relative binding affinity (RBA) [2]: 0.08

SMILES: CCN(CC)CCOC(=O)C(CC(C)C)(c1ccccc1)c1ccccc1
relative binding affinity (RBA) [1]: 5

SMILES: CN(C)CCOc1cccc(C(=C2CCCCC2)c2cccc(O)c2)c1
relative binding affinity (RBA) [2]: 17

SMILES: Oc1cccc(C(=C2CCCCC2)c2cccc(OCCN3CCOCC3)c2)c1
relative binding affinity (RBA) [2]: 25

SMILES: C1=C(c2ccccc2)C(c2ccc(OCCN3CCCCC3)cc2)Oc2ccccc21 (stereo not drawn)
relative binding affinity (RBA) [2]: 225

SMILES: COc1ccc2c(-c3ccc(OCCN4CCOCC4)cc3)c(Cc3ccc(Cl)cc3)oc2c1.Cl
relative binding affinity (RBA) [8]: 1830
pIC50 [9]: 6.47
pIC50 [10]: 5.19
Activity [14]: 0.11% [middle of 6 runs]
Cell viability [15]: 79%

SMILES: Oc1cccc(C(=C2CCCCC2)c2cccc(OCCN3CCCCC3)c2)c1
relative binding affinity (RBA) [2]: 10

SMILES: CC/C(=C(\c1ccccc1)c1ccc(OCCN2CCN(C)CC2)cc1)c1ccccc1
relative binding affinity (RBA) [2]: 540
